According to ChEMBL document CHEMBL4177771, “Endoplasmic Reticulum-Localized Two-Photon-Absorbing Boron Dipyrromethenes as Advanced Photosensitizers for Photodynamic Therapy” (J Med Chem, 2018):
Activity calls are given as the source filed them.

What was measured:
[1] = Drug uptake in endoplasmic reticulum of human HeLa cells at 2 uM after 2 hrs by ER-tracker green-based confocal microscopic method; format: ADME, subcellular
Procedure, shortened: (§1)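 Cells on glass-bottom dishes given 2 μM for 2 h or 4 μM for 4 h at 37 °C. After PBS washes, stained in HBSS with 0.2 μM ER-tracker or Mito-tracker green for 15 min at 37 °C. Confocal imaging: trackers excited at 488 nm, emission 500–570 nm; BODIPY excited at 633 nm, emission 650–760 nm.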

[2] = Drug uptake in endoplasmic reticulum of human HepG2 cells at 2 uM after 2 hrs by ER-tracker green-based confocal microscopic method; format: ADME, subcellular; conditions: hepg2, 2 h; procedure, shortened: as §1
[3] = Drug uptake in mitochondria of human HeLa cells at 2 uM after 2 hrs by Mito-tracker green-based confocal microscopic method; format: ADME; procedure, shortened: as §1
[4] = Drug uptake in mitochondria of human HepG2 cells at 2 uM after 2 hrs by Mito-tracker green-based confocal microscopic method; format: ADME; conditions: hepg2, 2 h; procedure, shortened: as §1
[5] = Drug uptake in lysosome of human HeLa cells at 2 uM after 2 hrs by […]-based confocal microscopic method; format: ADME, subcellular
[6] = Drug uptake in lysosome of human HepG2 cells at 2 uM after 2 hrs by […]-based confocal microscopic method; format: ADME, subcellular; conditions: hepg2, 2 h
HepG2 [7] = test: Ratio of compound activity for induction of reactive oxygen species generation in human HepG2 cells at 0.8 uM in presence of light to in absence of light; format: toxicity, cell-based; conditions: hepg2, 0.8 µM
Procedure, shortened: (§2)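 HepG2 cells in 96-well plates incubated 2 h with 0.05–0.8 μM in RPMI 1640, washed, then loaded with H2DCFDA (10 μM in HBSS) for 30 min at 37 °C in dark. Washed, re-fed with HBSS, then irradiated (λ > 610 nm) or left dark. Fluorescence read at 485/535 nm. Mean with SEM of three independent experiments.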

[8] = Induction of singlet oxygen generation in PBS assessed as increase in decay of DPBF at 2 uM by spectroscopic method; format: functional
HeLa [9] = test: Photocytotoxicity against human HeLa cells assessed as decrease in cell viability preincubated in dark for 2 hrs followed by illumination by halogen lamp for 20 mins by MTT assay; format: functional, cell-based
Procedure, shortened: (§3)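 Cells seeded at 2 × 10^5 cells mL−1 in 96-well plates 24 h before; 2 h dark incubation with compound (0.0125–0.4 μM or 0.5–8 μM), PBS wash, re-feed. Then 300 W halogen lamp with red filter (λ > 610 nm), 40 mW cm−2, 20 min at r.t. (48 J cm−2). MTT read-out at 490 nm. IC50 = concentration killing 50% of cells. Three independent experiments, quadruplicate.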

HepG2 [10] = test: Photocytotoxicity against human HepG2 cells assessed as decrease in cell viability preincubated in dark for 2 hrs followed by illumination by halogen lamp for 20 mins by MTT assay; format: functional, cell-based; procedure, shortened: as §3
[11] = Dark toxicity against human HeLa cells assessed as decrease in cell viability at 0.0125 to 0.4 uM incubated for 2 hrs by MTT assay; format: cell-based
Procedure, shortened: (§4)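 Cells seeded at 2 × 10^5 cells mL−1 in 96-well plates 24 h before; incubated with compound (0.4–0.0125 μM or 8–0.5 μM series) in dark 2 h, washed with PBS, re-fed, kept unirradiated. MTT (3 mg mL−1) added, 4 h at 37 °C, DMSO added, absorbance at 490 nm. Mean ± SEM of three independent experiments, each in quadruplicate. HepG2 cells were grown in RPMI 1640 and HeLa in DMEM.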

[12] = Dark toxicity against human HepG2 cells assessed as decrease in cell viability at 0.0125 to 0.4 uM incubated for 2 hrs by MTT assay; format: cell-based; conditions: hepg2, 2 h; procedure, shortened: as §4
[13] = Drug uptake in human HeLa cells at 2 uM after 2 hrs by flow cytometric method; format: ADME, cell-based
Procedure, shortened: (§5)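 Cells in 35 mm dishes incubated in RPMI 1640 at 37 °C, 5% CO2, with 2 μM for 2 h or 4 μM for 4 h. Rinsed, trypsinised, pelleted at 400g, resuspended in HBSS. Flow cytometry on 10^4 cells: excitation 640 nm, emission 720–840 nm. Triplicate; mean ± SD of three independent experiments.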

[14] = Drug uptake in human HepG2 cells at 2 uM after 2 hrs by flow cytometric method; format: ADME, cell-based; conditions: hepg2, 2 h; procedure, shortened: as §5
[15] = Stability of the compound in PBS at 2 uM measured over 25 mins in presence of illumination by halogen lamp; format: physicochemical; conditions: buffer
HepG2 [16] = test: Photocytotoxicity against human HepG2 cells assessed as decrease in cell viability at 0.19 uM preincubated in dark for 2 hrs followed by illumination by halogen lamp for 20 mins by MTT assay relative to control; format: functional
Procedure, shortened: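 Light-dose study: HepG2 cells given 0.19 μM for 2 h, washed twice with PBS, re-fed, then illuminated with halogen lamp (λ > 610 nm, 40 mW cm−2) for 10, 15, 20 or 25 min. Viability by MTT (4 h, 37 °C), DMSO, absorbance at 490 nm.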

HeLa [17] = test: Induction of apoptosis in human HeLa cells at 2 uM preincubated in dark for 2 hrs followed by two photon irradiation for 10 mins measured after 3 hrs by propidium iodide staining-based laser scanning microscopic method; format: functional, cell-based
Procedure, shortened: (§6)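 HeLa cells given 2 μM for 2 h, rinsed and re-fed. Irradiated with 800 nm laser (400 mW) for 10 min at 37 °C, 5% CO2; dark controls kept unirradiated. After 3 h, stained with PI (50 μg in 1 mL PBS) for 10 min, rinsed. Imaged with PI excited at 488 nm (550–700 nm) and BODIPY at 633 nm (640–735 nm), plus bright field.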

HeLa [18] = test: Induction of apoptosis in human HeLa cells assessed as cell shrinkage at 2 uM preincubated in dark for 2 hrs followed by two photon irradiation for 10 mins measured after 3 hrs by bright field microscopic method; format: functional, cell-based; procedure, shortened: as §6
[19] = Drug uptake in human HeLa cells at 2 uM incubated for 2 hrs upon one-photon excitation by confocal microscopic method; format: ADME, cell-based
Procedure, shortened: (§7)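 HeLa cells (about 1.2 × 10^5) grown overnight on glass-bottom dishes, then treated with 2 μM in medium containing 0.125% v/v DMF and 0.025% v/v Tween 80 for 2 h. Rinsed with PBS and imaged by laser scanning microscopy with 633 nm (one-photon) or 800 nm (two-photon) excitation.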

[20] = Drug uptake in human HeLa cells at 2 uM incubated for 2 hrs upon two-photon excitation by confocal microscopic method; format: ADME, cell-based; procedure, shortened: as §7
HepG2 [21] = test: Induction of reactive oxygen species generation in human HepG2 cells at 0.05 to 0.8 uM after 2 hrs in presence of light by H2DCFDA probe-based fluorescence assay; format: functional, cell-based; procedure, shortened: as §2
HepG2 [22] = test: Induction of reactive oxygen species generation in human HepG2 cells at 0.05 to 0.8 uM after 2 hrs in absence of light by H2DCFDA probe-based fluorescence assay; format: cell-based; conditions: hepg2, 2 h; procedure, shortened: as §2
HepG2 [23] = test: Increase in intracellular calcium levels in human HepG2 cells at 0.05 to 0.8 uM after 2 hrs in presence of light by fluo-3 AM dye-based fluorescence assay relative to control; format: functional
Procedure, shortened: (§8)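 HepG2 cells in 96-well plates given 0.05–0.8 μM in RPMI 1640 for 2 h, with or without illumination (λ > 610 nm). Afterwards washed, loaded with Fluo-3 AM (2.5 μM in HBSS) for 1 h at 37 °C in dark. Washed, re-fed with HBSS, fluorescence read at 485/535 nm. Mean with SEM of three independent experiments.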

HepG2 [24] = test: Increase in intracellular calcium levels in human HepG2 cells at 0.05 to 0.8 uM after 2 hrs in absence of light by fluo-3 AM dye-based fluorescence assay; format: ADME, cell-based; conditions: hepg2, 2 h; procedure, shortened: as §8
HepG2 [25] = test: Induction of endoplasmic reticulum stress in human HepG2 cells assessed as upregulation of GRP78 expression at 0.15 uM after 4 to 8 hrs in presence of light by Western blot method; format: functional, cell-based
Procedure, shortened: (§9)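 HepG2 cells in 60 mm dishes treated with 150 nM in RPMI 1640, with or without illumination (λ > 610 nm). Lysed in RIPA buffer at 2, 4, 6 and 8 h after PDT. Equal protein run on 10% polyacrylamide gels and transferred to PVDF. Blocked in 5% nonfat milk, probed for GRP78, CHOP and actin, with HRP chemiluminescent detection. Control cells were illuminated without compound.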

HepG2 [26] = test: Induction of endoplasmic reticulum stress in human HepG2 cells assessed as upregulation of CHOP expression at 0.15 uM after 4 to 8 hrs in presence of light by Western blot method; format: functional, cell-based; procedure, shortened: as §9
HepG2 [27] = test: Induction of endoplasmic reticulum stress in human HepG2 cells assessed as upregulation of GRP78 expression at 0.15 uM after 4 to 8 hrs in absence of light by Western blot method; format: cell-based; conditions: hepg2, 0.15 µM; procedure, shortened: as §9
HepG2 [28] = test: Induction of endoplasmic reticulum stress in human HepG2 cells assessed as upregulation of CHOP expression at 0.15 uM after 4 to 8 hrs in absence of light by Western blot method; format: cell-based; conditions: hepg2, 0.15 µM; procedure, shortened: as §9
HeLa [29] = test: Induction of apoptosis in human HeLa cells at 2 uM incubated in dark for 2 hrs measured after 3 hrs by propidium iodide staining-based laser scanning microscopic method; format: cell-based; procedure, shortened: as §6
[30] = Induction of singlet oxygen generation in DMF assessed as increase in decay of DPBF at 1 uM by spectroscopic method
[31] = Drug uptake in endoplasmic reticulum of human HeLa cells at 4 uM after 4 hrs by ER-tracker green-based confocal microscopic method; format: ADME, subcellular; procedure, shortened: as §1
[32] = Drug uptake in endoplasmic reticulum of human HepG2 cells at 4 uM after 4 hrs by ER-tracker green-based confocal microscopic method; format: ADME, subcellular; conditions: hepg2, 4 h; procedure, shortened: as §1
[33] = Drug uptake in mitochondria of human HeLa cells at 4 uM after 4 hrs by Mito-tracker green-based confocal microscopic method; format: ADME; procedure, shortened: as §1
[34] = Drug uptake in mitochondria of human HepG2 cells at 4 uM after 4 hrs by Mito-tracker green-based confocal microscopic method; format: ADME; conditions: hepg2, 4 h; procedure, shortened: as §1
[35] = Drug uptake in lysosome of human HeLa cells at 4 uM after 4 hrs by […]-based confocal microscopic method; format: ADME, subcellular
[36] = Drug uptake in lysosome of human HepG2 cells at 4 uM after 4 hrs by […]-based confocal microscopic method; format: ADME, subcellular; conditions: hepg2, 4 h
[37] = Dark toxicity against human HeLa cells assessed as decrease in cell viability at 0.5 to 8 uM incubated for 2 hrs by MTT assay; format: cell-based; procedure, shortened: as §4
[38] = Dark toxicity against human HepG2 cells assessed as decrease in cell viability at 0.5 to 8 uM incubated for 2 hrs by MTT assay; format: cell-based; conditions: hepg2, 2 h; procedure, shortened: as §4
[39] = Drug uptake in human HeLa cells at 4 uM after 4 hrs by flow cytometric method; format: ADME, cell-based; procedure, shortened: as §5
[40] = Drug uptake in human HepG2 cells at 4 uM after 4 hrs by flow cytometric method; format: ADME, cell-based; conditions: hepg2, 4 h; procedure, shortened: as §5

CCOC(=O)COc1ccc(C2=C3C(C)=C(Br)C(/C=C/c4ccc(OCCOCCOCCOC)cc4)=[N+]3[B-](F)(F)n3c(/C=C/c4ccc(OCCOCCOCCOC)cc4)c(Br)c(C)c32)cc1
Not Active: Drug uptake [1] | Drug uptake [2] | Drug uptake [3] | Drug uptake [4] | Drug uptake [5] | Drug uptake [6]

COCCOCCOCCOc1ccc(/C=C/C2=[N+]3C(=C(c4ccc(OCC(=O)NCCc5ccc(S(=O)(=O)NC(=O)NC6CCCCC6)cc5)cc4)c4c(C)c(Br)c(/C=C/c5ccc(OCCOCCOCCOC)cc5)n4[B-]3(F)F)C(C)=C2Br)cc1
90 nM: IC50 (HeLa [9])
50%: Activity (HepG2 [16])
160 nM: IC50 (HepG2 [10])
Not Active: Drug uptake [3] | Drug uptake [4] | Drug uptake [5] | Drug uptake [6]
Stable: Stability [15]
Non-Toxic: Activity [11] | Activity [12] | Activity (HepG2 [22]) | Activity (HepG2 [24]) | Activity (HepG2 [27]) | Activity (HepG2 [28]) | Activity (HeLa [29])
active: Activity [8] | Activity (HeLa [17]) | Activity (HeLa [18]) | Activity (HepG2 [21]) Dose-dependent effect | Activity (HepG2 [25]) | Activity (HepG2 [26]) | Activity [30]
9: Ratio (HepG2 [7])
Active: Drug uptake [13] | Drug uptake [14] | Drug uptake [1] | Drug uptake [2] | Drug uptake [19] | Drug uptake [20]
3.5: fold change (FC) (HepG2 [23])

CCOC(=O)COc1ccc(C2=C3C(C)=C(Br)C(/C=C/c4ccc5c(c4)c4ccccc4n5CCOCCOCCOC)=[N+]3[B-](F)(F)n3c(/C=C/c4ccc5c(c4)c4ccccc4n5CCOCCOCCOC)c(Br)c(C)c32)cc1
Not Active: Drug uptake [31] | Drug uptake [32] | Drug uptake [33] | Drug uptake [34] | Drug uptake [35] | Drug uptake [36]

COCCOCCOCCn1c2ccccc2c2cc(/C=C/C3=[N+]4C(=C(c5ccc(OCC(=O)NCCc6ccc(S(=O)(=O)NC(=O)NC7CCCCC7)cc6)cc5)c5c(C)c(Br)c(/C=C/c6ccc7c(c6)c6ccccc6n7CCOCCOCCOC)n5[B-]4(F)F)C(C)=C3Br)ccc21
Not Active: Drug uptake [33] | Drug uptake [34] | Drug uptake [35] | Drug uptake [36]
Active: Drug uptake [39] | Drug uptake [40] | Drug uptake [31] | Drug uptake [32]
3200 nM: IC50 (HeLa [9])
active: Activity [8] | Activity [30]
Stable: Stability [15]
Non-Toxic: Activity [37] | Activity [38]
5200 nM: IC50 (HepG2 [10])
